pIC50: −log10 of the molar value. Several values for one entry are separate records, joined by “and”; a condition that tells them apart may be missing. Equal values may be shown once. Read-outs that look alike come from different tables or passages of the source.
Tests used:
[1] = system: ATP synthase from E. coli; conditions: cited from earlier work
[2] = target: membrane-bound F1Fo-ATPase (Escherichia coli, UniProt P0ABA6+P0ABB0+P0ABB4); assay: ATP hydrolysis by membrane vesicles; assay type: biochemical, E. coli; conditions: for pIC50: two replicates of 5-6 concentrations
F1-ATPase = F1-ATPase (Escherichia coli, UniProt P0ABA6+P0ABB0+P0ABB4); assay: ATP hydrolysis by purified F1-ATPase, colorimetric phosphate release; assay type: biochemical, E. coli; conditions: for pIC50: read-out: F1-ATPase Activity IC50
NDH-1 (Complex I) = NDH-1 (Complex I) (Escherichia coli, UniProt P31979); assay: NDH-1 NADH oxidase activity in membrane vesicles; assay type: biochemical, E. coli; conditions: for NDH-1 Deamino-NADH oxidase Maximum inhibition: strain 1100 membranes
[3] = target: NDH-2 (alternative NADH dehydrogenase) (Escherichia coli, UniProt P00393); assay: NDH-2 NADH oxidase activity in membrane vesicles of strain BA14; assay type: biochemical, E. coli
[4] = system: rat liver mitochondrial ATP synthase; conditions: read-out: IC50, rat liver mitochondrial ATP synthase; cited from earlier work
[5] = system: superoxide production by NDH-1 and NDH-2; assay type: biochemical, E. coli
How it was run: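 E. coli membrane vesicles, prepared at pH 6.0, from strain MWC215 (no NDH-2) or BA14 (nuo deletion, no NDH-1); 200 μg in 0.2 ml of 50 mM MOPS pH 7.3 with 10 mM MgCl2. Preincubated 5 min with increasing test compound, then 5 μM MitoSOX plus 1.25 mM NADH added. Dark, 15 min, 30 °C; fluorescence 510/580 nm. Background controls: no NADH; SOD (150 units).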

[6] = membrane vesicles from wild type strain 1100
[7] = read-out: Membrane-bound ATPase Activity IC50, membrane vesicles from wild type strain 1100
[8] = read-out: NDH-2 NADH oxidase IC50, strain BA14 membranes, 250 μM NADH

Sequence of NDH-2 (alternative NADH dehydrogenase) (P00393 whole entry): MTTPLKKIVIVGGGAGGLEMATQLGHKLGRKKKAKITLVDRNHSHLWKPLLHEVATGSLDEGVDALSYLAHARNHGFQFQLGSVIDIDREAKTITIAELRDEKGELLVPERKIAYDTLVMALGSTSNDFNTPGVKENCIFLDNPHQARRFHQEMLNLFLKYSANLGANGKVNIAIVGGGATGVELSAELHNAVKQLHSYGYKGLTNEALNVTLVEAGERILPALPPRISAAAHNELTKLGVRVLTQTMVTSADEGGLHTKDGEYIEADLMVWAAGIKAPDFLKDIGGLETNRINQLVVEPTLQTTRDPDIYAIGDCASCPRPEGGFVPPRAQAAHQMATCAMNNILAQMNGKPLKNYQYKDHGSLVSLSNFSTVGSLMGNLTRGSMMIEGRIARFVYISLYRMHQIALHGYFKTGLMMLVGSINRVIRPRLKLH
Sequence of F1-ATPase (P0A6E6 2-139): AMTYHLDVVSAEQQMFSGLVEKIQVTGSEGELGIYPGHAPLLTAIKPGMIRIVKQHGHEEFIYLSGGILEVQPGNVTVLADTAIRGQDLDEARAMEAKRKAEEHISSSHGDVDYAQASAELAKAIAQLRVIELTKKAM
Sequence of F1-ATPase (P0ABB4 2-460): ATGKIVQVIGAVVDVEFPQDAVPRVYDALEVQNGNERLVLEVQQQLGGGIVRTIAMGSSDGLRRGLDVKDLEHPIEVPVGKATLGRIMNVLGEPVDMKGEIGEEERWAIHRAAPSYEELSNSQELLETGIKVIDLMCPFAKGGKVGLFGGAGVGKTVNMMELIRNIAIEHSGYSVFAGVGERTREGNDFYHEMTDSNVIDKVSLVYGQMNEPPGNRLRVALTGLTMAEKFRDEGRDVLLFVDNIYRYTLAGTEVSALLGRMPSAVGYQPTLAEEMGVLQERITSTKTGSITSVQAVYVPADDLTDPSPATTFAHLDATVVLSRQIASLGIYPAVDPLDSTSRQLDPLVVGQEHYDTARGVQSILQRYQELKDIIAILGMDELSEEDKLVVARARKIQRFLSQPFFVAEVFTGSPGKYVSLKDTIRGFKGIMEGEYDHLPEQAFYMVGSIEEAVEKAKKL
Sequence of F1-ATPase (P0ABB0 whole entry): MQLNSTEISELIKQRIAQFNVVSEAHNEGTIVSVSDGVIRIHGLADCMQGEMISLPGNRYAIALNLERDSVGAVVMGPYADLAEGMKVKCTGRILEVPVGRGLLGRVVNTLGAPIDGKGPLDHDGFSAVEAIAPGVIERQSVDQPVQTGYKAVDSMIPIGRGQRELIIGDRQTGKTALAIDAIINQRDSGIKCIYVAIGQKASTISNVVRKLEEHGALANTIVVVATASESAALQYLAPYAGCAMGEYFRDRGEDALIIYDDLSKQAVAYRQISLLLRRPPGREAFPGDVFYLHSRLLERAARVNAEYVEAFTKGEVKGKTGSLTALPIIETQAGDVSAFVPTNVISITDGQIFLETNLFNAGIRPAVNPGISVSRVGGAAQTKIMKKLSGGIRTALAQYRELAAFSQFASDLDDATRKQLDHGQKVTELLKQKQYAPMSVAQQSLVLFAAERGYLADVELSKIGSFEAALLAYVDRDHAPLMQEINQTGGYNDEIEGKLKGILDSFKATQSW
Sequence of F1-ATPase (P0ABA4 whole entry, further chain): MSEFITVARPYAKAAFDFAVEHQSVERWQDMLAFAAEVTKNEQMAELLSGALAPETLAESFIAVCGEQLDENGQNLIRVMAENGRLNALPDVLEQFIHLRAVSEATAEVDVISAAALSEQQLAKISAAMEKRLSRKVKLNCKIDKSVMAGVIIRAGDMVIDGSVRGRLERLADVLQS
Sequence of F1-ATPase (P0ABA6 whole entry): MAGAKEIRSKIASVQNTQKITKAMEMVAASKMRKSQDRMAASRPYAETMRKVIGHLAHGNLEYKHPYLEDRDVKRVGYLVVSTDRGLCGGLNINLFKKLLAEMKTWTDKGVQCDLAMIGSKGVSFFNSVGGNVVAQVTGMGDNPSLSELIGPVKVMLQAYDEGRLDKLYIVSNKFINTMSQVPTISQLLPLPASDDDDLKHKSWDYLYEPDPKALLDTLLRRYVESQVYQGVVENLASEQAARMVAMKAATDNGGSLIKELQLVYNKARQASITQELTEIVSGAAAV

| Compound | extent of inhibition of E. coli ATP synthase [1] | Membrane-bound ATPase Activity Maximum inhibition [2, 6] [%] | F1-ATPase Activity Maximum inhibition (F1-ATPase) [%] | pIC50 (F1-ATPase) | NDH-1 Deamino-NADH oxidase Maximum inhibition (NDH-1 (Complex I)) [%] | NDH-2 NADH oxidase Maximum inhibition ([3]; strain BA14 membranes) [%] | further results |
| --- | --- | --- | --- | --- | --- | --- | --- |
| NC12CC3CC(CC(C3)C1)C2 [amantidin] | complete inhibition | – | – | – | – | – | – |
| Oc1cc(O)cc(/C=C/c2ccc(O)c(O)c2)c1 [piceatannol] | complete inhibition | – | – | – | – | – | – |
| O=c1c(O)c(-c2ccc(O)cc2O)oc2cc(O)cc(O)c12 [morin] | complete inhibition | – | – | – | – | – | – |
| (−) epigallocatechin gallate [EGCG, reference compound] | – | 95 | 90 | 5.35 | 90 | 65 | pIC50 [2, 7]: ~4.52 and 4.52; pIC50 [3, 8]: 4.70; pIC50 [4]: 4.77 |
| O=c1c(O)cc([C@H]2Oc3cc(O)cc(O)c3C[C@H]2O)cc2c([C@H]3Oc4cc(O)cc(O)c4C[C@H]3O)cc(O)c(O)c12 [TF1, theaflavin] | – | 85 | 85 | 5.40 | 95 | 75 | pIC50 ([2]; Membrane-bound ATPase Activity IC50, membrane vesicles from wild type strain 1100): ~4.22 and 4.22; pIC50 (NDH-1 (Complex I)): 4.35; pIC50 [3]: 5.52 |
| O=c1cc(-c2ccccc2)oc2cc(O)c(O)c(O)c12 [baicalein] | complete inhibition | – | – | – | – | – | – |
| O=C(O[C@@H]1Cc2c(O)cc(O)cc2O[C@@H]1c1cc(=O)c(O)c2c(O)c(O)cc([C@H]3Oc4cc(O)cc(O)c4C[C@H]3O)c2c1)c1cc(O)c(O)c(O)c1 [TF2A, theaflavin-3-gallate] | – | 95 | 90 | 5.52 | 95 | 95 | pIC50 [2, 7]: 4.70; pIC50 [3, 8]: 5.46 |
| Oc1cc(O)c2c(c1)O[C@H](c1ccc(O)c(O)c1)[C@H](O)C2 [epicatechin, (−) epicatechin] | complete inhibition | – | – | – | – | – | pIC50 ([1]; read-out: IC50, E. coli ATP synthase): 2.40 |
| theaflavin-3,3′-digallate [TF3] | – | – | – | – | – | – | concentration at which superoxide production was completely eliminated ([5]; NADH oxidation by each dehydrogenase): about 15 μM; effect on superoxide production ([5]; added at levels in the range of the IC50 value): superoxide did not increase, but rather decreased |
| O=C(O[C@@H]1Cc2c(O)cc(O)cc2O[C@@H]1c1cc(O)c(O)c2c(=O)c(O)cc([C@H]3Oc4cc(O)cc(O)c4C[C@H]3O)cc12)c1cc(O)c(O)c(O)c1 [TF2B, theaflavin-3′-gallate] | – | 95 | 95 | 5.82 | 95 | 90 | pIC50 [2, 7]: 4.82; pIC50 [3, 8]: 5.60 |
| CC(N)C12CC3CC(CC(C3)C1)C2 (stereo not shown) [rimantadin] | complete inhibition | – | – | – | – | – | – |
| COc1cc(C2Oc3cc([C@H]4Oc5cc(O)cc(O)c5C(=O)[C@@H]4O)ccc3OC2CO)ccc1O (stereo partly shown) [silibinin] | complete inhibition | – | – | – | – | – | – |

— publication PMC8717676 (The Journal of nutritional biochemistry, 2011)
